In ChEMBL document CHEMBL4130356, “Design, synthesis and 2D QSAR study of novel pyridine and quinolone hydrazone derivatives as potential antimicrobial and antitubercular agents” (Eur J Med Chem, 2017):
Converted amounts (≈) assume the structure as drawn. The source made the active and inactive calls. The calls are words filed in the database; no cut-off is given here.

Columns and labels:
Escherichia coli [1] = test: Antimicrobial activity against Escherichia coli RCMB 010052 after 24 hrs by serial dilution method; assay type: functional; conditions: RCMB 010052, 24 h
Summary of the method: (§1)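 Serial twofold dilution in microtiter plates starting from a 100 mmol stock in DMSO; final concentrations 125 down to 0.12 […]. Incubated at 37°C and read on a microplate reader after 24 h. Ciprofloxacin was the reference. Run in triplicate, with the average taken. MIC was the lowest concentration inhibiting growth.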

Candida albicans [2] = test: Antimicrobial activity against Candida albicans RCMB 05036 assessed as diameter of zone inhibition at 100 ug/ml after 48 hrs by agar well diffusion assay; assay type: functional; conditions: for zone of inhibition at 100 µg/mL: RCMB 05036, 48 h, read-out: DIZ
Summary of the method: (§2)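 Agar well diffusion on malt agar plates seeded with the fungus, using 1 cm wells. Plates were held at 4°C for 1 h for diffusion, then incubated at 28°C. Inhibition zone diameters were measured at 48 h. Amphotericin B was the positive control. Run in triplicate, with the mean zone reported.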

Escherichia coli [3] = test: Antimicrobial activity against Escherichia coli RCMB 010052 assessed as diameter of zone inhibition at 100 ug/ml after 24 hrs by agar well diffusion assay; assay type: functional; conditions: for zone of inhibition at 100 µg/mL: RCMB 010052, 24 h, read-out: DIZ
Summary of the method: (§3)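 Agar well diffusion on nutrient agar plates seeded with the bacterium, using 1 cm wells. Plates were held at 4°C for 1 h for diffusion, then incubated at 37°C. Inhibition zone diameters were measured at 24 h. Ciprofloxacin was the positive control. Run in triplicate, with the mean zone reported.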

[4] = system: Mycobacterium tuberculosis; test: Antimycobacterial activity against Mycobacterium tuberculosis RCMB 010126 clinical isolate after 7 days by MABA; assay type: functional
Summary of the method: (§4)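 Inoculum from fresh LJ culture resuspended in 7H9-S broth with casitone, glycerol and OADC, adjusted to McFarland No. 1 and diluted 1:20. Serial two-fold compound dilutions in 7H9-S; isoniazid reference. Incubated 7 days at 37°C in air, then Alamar blue added and incubated overnight. Percent inhibition = 1 − (test well/growth-control mean) × 100; MIC = lowest concentration preventing blue-to-pink change.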

[5] = system: Mycobacterium tuberculosis; test: Antimycobacterial activity against Mycobacterium tuberculosis RCMB 010126 clinical isolate assessed as inhibition zone after 7 days by MABA; assay type: functional; summary of the method: as §4
Staphylococcus aureus [6] = test: Antimicrobial activity against Staphylococcus aureus RCMB 010028 assessed as diameter of zone inhibition at 100 ug/ml after 24 hrs by agar well diffusion assay; assay type: functional; conditions: for zone of inhibition at 100 µg/mL: RCMB 010028, 24 h, read-out: DIZ; summary of the method: as §3
Streptococcus pneumoniae [7] = test: Antimicrobial activity against Streptococcus pneumoniae RCMB 010010 assessed as diameter of zone inhibition at 100 ug/ml after 24 hrs by agar well diffusion assay; assay type: functional; conditions: for zone of inhibition at 100 µg/mL: RCMB 010010, 24 h, read-out: DIZ; summary of the method: as §3
Candida albicans [8] = test: Antimicrobial activity against Candida albicans RCMB 05036 after 48 hrs by serial dilution method; assay type: functional; conditions: RCMB 05036, 48 h
Summary of the method: as §1, with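 “28°C” for “37°C”, “48” for “24”, “Amphotericin B” for “Ciprofloxacin”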

Staphylococcus aureus [9] = test: Antimicrobial activity against Staphylococcus aureus RCMB 010028 after 24 hrs by serial dilution method; assay type: functional; conditions: RCMB 010028, 24 h; summary of the method: as §1
Streptococcus pneumoniae [10] = test: Antimicrobial activity against Streptococcus pneumoniae RCMB 010010 after 24 hrs by serial dilution method; assay type: functional; conditions: RCMB 010010, 24 h; summary of the method: as §1
Pseudomonas aeruginosa [11] = conditions: RCMB 010043, 100 ug/ml
Aspergillus fumigatus [12] = test: Antimicrobial activity against Aspergillus fumigatus RCMB 02568 assessed as diameter of zone inhibition at 100 ug/ml after 48 hrs by agar well diffusion assay; assay type: functional; conditions: for zone of inhibition at 100 µg/mL: RCMB 02568, 48 h, read-out: DIZ; summary of the method: as §2
Pseudomonas aeruginosa [13] = conditions: RCMB 010043
Aspergillus fumigatus [14] = test: Antimicrobial activity against Aspergillus fumigatus RCMB 02568 after 48 hrs by serial dilution method; assay type: functional; conditions: RCMB 02568, 48 h
Summary of the method: as §1, with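 “28°C” for “37°C”, “48” for “24”, “Amphotericin B” for “Ciprofloxacin”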

[15] = Mycobacterium tuberculosis, RCMB 010126, 168 h

SMILES | MIC (Escherichia coli [1]) [µg/mL] | zone of inhibition at 100 µg/mL (Candida albicans [2]) [mm] | zone of inhibition at 100 µg/mL (Escherichia coli [3]) [mm] | MIC [4] | inhibition zone (IZ) [5] | zone of inhibition at 100 µg/mL (Staphylococcus aureus [6]) [mm] | zone of inhibition at 100 µg/mL (Streptococcus pneumoniae [7]) [mm] | MIC (Candida albicans [8]) [µg/mL] | MIC (Staphylococcus aureus [9]) [µg/mL] | MIC (Streptococcus pneumoniae [10]) [µg/mL] | DIZ (Pseudomonas aeruginosa [11]) | zone of inhibition at 100 µg/mL (Aspergillus fumigatus [12]) [mm] | MIC (Pseudomonas aeruginosa [13]) | MIC (Aspergillus fumigatus [14]) [µg/mL] | diameter of the inhibition zone (DIZ) (Candida albicans [2]) | diameter of the inhibition zone (DIZ) (Escherichia coli [3]) | MIC [4, 15] [µg/mL] | diameter of the inhibition zone (DIZ) (Staphylococcus aureus [6]) | diameter of the inhibition zone (DIZ) (Streptococcus pneumoniae [7]) | diameter of the inhibition zone (DIZ) (Aspergillus fumigatus [12])
COc1ccc(/C=N/NC(=O)c2c[nH]c3cc(Cl)ccc3c2=O)cc1OC | 3.9 (≈ 10.1 µM) | 16.2 | 20.3 | inactive | inactive | 20.6 | 17.3 | 31.2 (≈ 81 µM) | 1.95 (≈ 5.05 µM) | 15.6 (≈ 40.5 µM) | inactive | 20.3 | inactive | 3.9 (≈ 10.1 µM) |  |  |  |  |  | 
Cc1ccc(/C=N/NC(=O)c2ccc(-c3ccc(Cl)cc3)nc2C)cc1 |  |  |  |  | 26.35 mm |  |  |  |  |  | inactive |  |  |  | inactive | inactive | 49.9 (≈ 137 µM) | inactive | inactive | inactive
O=C(N/N=C/c1ccc(F)cc1)c1c[nH]c2ccc(Cl)cc2c1=O | 62.5 (≈ 182 µM) | 10.3 | 12.7 | inactive | inactive | 10.6 | 12.4 | 31.2 (≈ 90.9 µM) | 31.2 (≈ 90.9 µM) | 15.6 (≈ 45.5 µM) | inactive | 11.3 | inactive | 15.6 (≈ 45.5 µM) |  |  |  |  |  | 
COc1ccc(/C=N/NC(=O)c2c[nH]c3ccc(Cl)cc3c2=O)cc1OC | 1.95 (≈ 5.05 µM) | 16.9 | 21.3 |  | 31.25 mm | 17.2 | 19.1 | 15.6 (≈ 40.5 µM) | 15.6 (≈ 40.5 µM) | 3.9 (≈ 10.1 µM) | inactive | 18.4 | inactive | 7.81 (≈ 20.2 µM) |  |  | 25 (≈ 64.7 µM) |  |  | 
O=C(N/N=C/c1ccc(Cl)cc1)c1c[nH]c2ccc(Cl)cc2c1=O | 1.95 (≈ 5.41 µM) | 13.6 | 20.6 |  | 17.8 mm | 15.3 | 17.3 | 62.5 (≈ 174 µM) | 31.2 (≈ 86.8 µM) | 15.6 (≈ 43.4 µM) | inactive | 16.3 | inactive | 31.2 (≈ 86.8 µM) |  |  | 99.8 (≈ 277 µM) |  |  | 
Cc1ccc(/C=N/NC(=O)c2c[nH]c3cc(Cl)ccc3c2=O)cc1 | 62.5 (≈ 184 µM) | 14.5 | 15 | inactive | inactive | 14.4 | 13.9 | 62.5 (≈ 184 µM) | 62.5 (≈ 184 µM) | 62.5 (≈ 184 µM) | inactive | 13.7 | inactive | 62.5 (≈ 184 µM) |  |  |  |  |  | 
Cc1nc(-c2cccc(Cl)c2)ccc1C(=O)N/N=C/c1ccc(Cl)cc1Cl |  |  |  |  | 41.98 mm | 11.4 | 19.3 |  |  |  | inactive |  |  |  | inactive | inactive | 6.24 (≈ 14.9 µM) |  |  | inactive
O=C(N/N=C/c1ccc(Cl)cc1Cl)c1c[nH]c2ccc(Cl)cc2c1=O | 1.95 (≈ 4.94 µM) | 14.1 | 20.7 |  | 18.3 mm | 15.7 | 17.5 | 62.5 (≈ 158 µM) | 15.6 (≈ 39.6 µM) | 7.81 (≈ 19.8 µM) | inactive | 16.9 | inactive | 15.6 (≈ 39.6 µM) |  |  | 99.8 (≈ 253 µM) |  |  | 
CC1(C)S[C@@H]2[C@H](NC(=O)[C@H](N)c3ccccc3)C(=O)N2[C@H]1C(=O)O [AMPICILLIN] |  |  |  |  |  | 27.4 | 23.8 |  | 0.98 (≈ 2.8 µM) | 0.98 (≈ 2.8 µM) |  |  |  |  |  |  |  |  |  | 
COc1cc(/C=N/NC(=O)c2c[nH]c3cc(Cl)ccc3c2=O)cc(OC)c1OC |  |  |  |  | 42.65 mm |  |  |  |  |  | inactive |  |  |  | inactive | inactive | 6.24 (≈ 15 µM) | inactive | inactive | inactive
